Experimental findings from ChEMBL document CHEMBL1129534, “Antitumor agents. 163. Three-dimensional quantitative structure-activity relationship study of 4'-O-demethylepipodophyllotoxin analogs using the modified CoMFA/q2-GRS approach” (J Med Chem, 1996) are described below.

Several values for one entry are separate records, joined by “and”; a condition that tells them apart may be missing. Identical values can stand only once.

In this experiment the target is DNA topoisomerase II (Homo sapiens) (UniProt P11388+Q02880). Nature of the experiment: Compound tested for ability to form a cellular covalent topoisomerase II-DNA complex. It is filed as functional. Put shortly: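 Read-out is intracellular covalent topoisomerase II–DNA complex formation, scored as the percentage of cellular protein–DNA complex formed (PCPDCF). For CoMFA modelling the values were transformed to ln(PCPDCF + 1).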
As for `COc1cc([C@@H]2c3cc4c(cc3[C@H](N)[C@H]3COC(=O)[C@H]23)OCO4)cc(OC)c1O`, the Protein-DNA complex formation came out at 8%.

Regarding `COc1cc([C@@H]2c3cc4c(cc3[C@@H](NC(=O)c3cccc(F)c3)[C@H]3COC(=O)[C@H]23)OCO4)cc(OC)c1O`, the Protein-DNA complex formation was found to be 116%.

As to `COc1cc([C@@H]2c3cc4c(cc3[C@@H](Nc3ccc5c(c3)OCO5)[C@H]3COC(=O)[C@H]23)OCO4)cc(OC)c1O`, the Protein-DNA complex formation is 164%.

Regarding `COc1cc([C@@H]2c3cc4c(cc3[C@@H](NCc3cccc(N)c3)[C@H]3COC(=O)[C@H]23)OCO4)cc(OC)c1O`, the Protein-DNA complex formation is 191%.

Take `COc1cc([C@@H]2c3cc4c(cc3[C@@H](OC(=O)c3cccc(N)c3)[C@H]3COC(=O)[C@H]23)OCO4)cc(OC)c1O`: the Protein-DNA complex formation came out at 100%.

`C=CCN[C@@H]1c2cc3c(cc2[C@@H](c2cc(OC)c(O)c(OC)c2)[C@H]2C(=O)OC[C@@H]21)OCO3` returned a Protein-DNA complex formation of 84.1%.

Regarding `COc1cc([C@@H]2c3cc4c(cc3[C@@H](O)[C@H]3COC(=O)[C@H]23)OCO4)cc(OC)c1O`, the Protein-DNA complex formation amounted to 42.2%.

Turning to `COc1cc([C@@H]2c3cc4c(cc3[C@@H](NCc3cccc([N+](=O)[O-])c3)[C@H]3COC(=O)[C@H]23)OCO4)cc(OC)c1O`, the Protein-DNA complex formation amounted to 130%.

In turn, `COc1cc([C@@H]2c3cc4c(cc3[C@@H](Nc3cccc([N+](=O)[O-])c3)[C@H]3COC(=O)[C@H]23)OCO4)cc(OC)c1O` had a Protein-DNA complex formation of 230%.

`COc1cc([C@@H]2c3cc4c(cc3[C@@H](Nc3ccccn3)[C@H]3COC(=O)[C@H]23)OCO4)cc(OC)c1O` returned a Protein-DNA complex formation of 97%.

For the compound `COc1cc([C@@H]2c3cc4c(cc3[C@@H](Nc3cnc5ccccc5c3)[C@H]3COC(=O)[C@H]23)OCO4)cc(OC)c1O`, the Protein-DNA complex formation came out at 123%.

`COc1cc([C@@H]2c3cc4c(cc3[C@@H](Oc3ccc(O)cc3)[C@H]3COC(=O)[C@H]23)OCO4)cc(OC)c1O` returned a Protein-DNA complex formation of 34%.

`COc1cc([C@@H]2c3cc4c(cc3[C@@H](Nc3ccccc3Cl)[C@H]3COC(=O)[C@H]23)OCO4)cc(OC)c1O`: the Protein-DNA complex formation came to 32%.

Compound `COc1cc([C@@H]2c3cc4c(cc3[C@@H](NC(=O)c3ccccc3)[C@H]3COC(=O)[C@H]23)OCO4)cc(OC)c1O` came in with a Protein-DNA complex formation of 177%.

`COc1cc([C@@H]2c3cc4c(cc3[C@@H](Nc3ccc(Cl)cc3)[C@H]3COC(=O)[C@H]23)OCO4)cc(OC)c1O` showed a Protein-DNA complex formation of 99%.

With `COc1cc([C@@H]2c3cc4c(cc3[C@@H](NCCCO)[C@H]3COC(=O)[C@H]23)OCO4)cc(OC)c1O`, the Protein-DNA complex formation turned out to be 89.2%.

In turn, `COc1cc([C@@H]2c3cc4c(cc3[C@@H](Nc3ccc(F)cc3)[C@H]3COC(=O)[C@H]23)OCO4)cc(OC)c1O` displayed a Protein-DNA complex formation of 213%.

Turning to `COc1cc([C@@H]2c3cc4c(cc3[C@@H](NCc3ccccc3F)[C@H]3COC(=O)[C@H]23)OCO4)cc(OC)c1O`, the Protein-DNA complex formation was found to be 126%.

`COc1cc([C@@H]2c3cc4c(cc3[C@@H](Nc3ccc(C#N)cc3)[C@H]3COC(=O)[C@H]23)OCO4)cc(OC)c1O`: the Protein-DNA complex formation was found to be 211%.

For `COc1cc([C@@H]2c3cc4c(cc3[C@@H](N[C@@H](C)CO)[C@H]3COC(=O)[C@H]23)OCO4)cc(OC)c1O`, the Protein-DNA complex formation stood at 162%.

As for `COc1cc([C@@H]2c3cc4c(cc3[C@@H](Nc3cc(OC)c(OC)c(OC)c3)[C@H]3COC(=O)[C@H]23)OCO4)cc(OC)c1O`, the Protein-DNA complex formation turned out to be 47%.

The compound `COc1cc([C@@H]2c3cc4c(cc3[C@@H](Nc3ccc(I)cc3)[C@H]3COC(=O)[C@H]23)OCO4)cc(OC)c1O` gave a Protein-DNA complex formation of 64%.

In the case of `COc1cc([C@@H]2c3cc4c(cc3[C@@H](Nc3cccc(C#N)c3)[C@H]3COC(=O)[C@H]23)OCO4)cc(OC)c1O`, the Protein-DNA complex formation is 137%.

Compound `COc1cc([C@@H]2c3cc4c(cc3[C@@H](Nc3cccc(Cl)c3)[C@H]3COC(=O)[C@H]23)OCO4)cc(OC)c1O` displayed a Protein-DNA complex formation of 51%.

In turn, `COc1cc([C@@H]2c3cc4c(cc3[C@@H](Nc3cc([N+](=O)[O-])ccc3O)[C@H]3COC(=O)[C@H]23)OCO4)cc(OC)c1O` showed a Protein-DNA complex formation of 15%.

`COc1cc([C@@H]2c3cc4c(cc3[C@@H](Nc3cc(F)cc(F)c3)[C@H]3COC(=O)[C@H]23)OCO4)cc(OC)c1O` yielded a Protein-DNA complex formation of 115%.

`COc1cc([C@@H]2c3cc4c(cc3[C@@H](Nc3cccc(N)c3)[C@H]3COC(=O)[C@H]23)OCO4)cc(OC)c1O` showed a Protein-DNA complex formation of 140%.

As to `CCOC(=O)CC[C@H](NC(=O)c1ccc(N[C@@H]2c3cc4c(cc3[C@@H](c3cc(OC)c(O)c(OC)c3)[C@H]3C(=O)OC[C@@H]32)OCO4)cc1)C(=O)OCC`, the Protein-DNA complex formation was found to be 83%.

On to `COc1cc([C@@H]2c3cc4c(cc3[C@@H](NC(=O)c3cccc([N+](=O)[O-])c3)[C@H]3COC(=O)[C@H]23)OCO4)cc(OC)c1O`, for which the Protein-DNA complex formation is 86%.

Regarding `COc1cc([C@@H]2c3cc4c(cc3[C@@H](Nc3ccc(Oc5ccccc5)cc3)[C@H]3COC(=O)[C@H]23)OCO4)cc(OC)c1O`, the Protein-DNA complex formation was found to be 97%.

The compound `COc1cc([C@@H]2c3cc4c(cc3[C@@H](Nc3ccccc3F)[C@H]3COC(=O)[C@H]23)OCO4)cc(OC)c1O` had a Protein-DNA complex formation of 121%.

Turning to `COc1cc([C@@H]2c3cc4c(cc3[C@@H](NC(=O)c3ccc(C(C)=O)cc3)[C@H]3COC(=O)[C@H]23)OCO4)cc(OC)c1O`, the Protein-DNA complex formation was 124%.

For `COc1cc([C@@H]2c3cc4c(cc3[C@@H](NCc3ccc(C#N)cc3)[C@H]3COC(=O)[C@H]23)OCO4)cc(OC)c1O`, the Protein-DNA complex formation is 284%.

`CCCN[C@@H]1c2cc3c(cc2[C@@H](c2cc(OC)c(O)c(OC)c2)[C@H]2C(=O)OC[C@@H]21)OCO3`: the Protein-DNA complex formation is 69.7%.

Compound `COC(=O)c1ccc(N[C@@H]2c3cc4c(cc3[C@@H](c3cc(OC)c(O)c(OC)c3)[C@H]3C(=O)OC[C@@H]32)OCO4)cc1O` had a Protein-DNA complex formation of 129%.

Turning to `COc1cc([C@@H]2c3cc4c(cc3[C@@H](Nc3cccnc3)[C@H]3COC(=O)[C@H]23)OCO4)cc(OC)c1O`, the Protein-DNA complex formation amounted to 148%.

`COc1cc([C@@H]2c3cc4c(cc3[C@@H](NC(=O)c3ccc(C#N)cc3)[C@H]3COC(=O)[C@H]23)OCO4)cc(OC)c1O`: the Protein-DNA complex formation is 159%.

Consider `COC(=O)c1cccc(N[C@@H]2c3cc4c(cc3[C@@H](c3cc(OC)c(O)c(OC)c3)[C@H]3C(=O)OC[C@@H]32)OCO4)c1`, for which the Protein-DNA complex formation was found to be 249%.

`COc1cccc(N[C@@H]2c3cc4c(cc3[C@@H](c3cc(OC)c(O)c(OC)c3)[C@H]3C(=O)OC[C@@H]32)OCO4)c1` registered a Protein-DNA complex formation of 104%.

Take `COc1cc([C@@H]2c3cc4c(cc3[C@@H](Nc3cc(C(F)(F)F)cc(C(F)(F)F)c3)[C@H]3COC(=O)[C@H]23)OCO4)cc(OC)c1O`: the Protein-DNA complex formation is 21%.

For `COc1cc([C@@H]2c3cc4c(cc3[C@@H](Nc3cccc(CO)c3)[C@H]3COC(=O)[C@H]23)OCO4)cc(OC)c1O`, the Protein-DNA complex formation amounted to 235%.

Turning to `COc1cc([C@@H]2c3cc4c(cc3[C@@H](Nc3ccc(N)cc3)[C@H]3COC(=O)[C@H]23)OCO4)cc(OC)c1O`, the Protein-DNA complex formation is 330%.

With `COc1cc([C@@H]2c3cc4c(cc3[C@@H](Nc3ccccc3O)[C@H]3COC(=O)[C@H]23)OCO4)cc(OC)c1O`, the Protein-DNA complex formation was 151%.

`COc1cc([C@@H]2c3cc4c(cc3[C@@H](Sc3ccc(O)cc3)[C@H]3COC(=O)[C@H]23)OCO4)cc(OC)c1O`: the Protein-DNA complex formation is 10%.

In the case of `COc1cc([C@@H]2c3cc4c(cc3[C@@H](N)[C@H]3COC(=O)[C@H]23)OCO4)cc(OC)c1O`, the Protein-DNA complex formation is 36.4%.

Take `COc1cc([C@@H]2c3cc4c(cc3[C@@H](NCc3cccc(F)c3)[C@H]3COC(=O)[C@H]23)OCO4)cc(OC)c1O`: the Protein-DNA complex formation was 216%.

In turn, `COc1cc([C@@H]2c3cc4c(cc3[C@@H](NC(=O)c3ccc(OC(C)=O)cc3)[C@H]3COC(=O)[C@H]23)OCO4)cc(OC)c1O` had a Protein-DNA complex formation of 137%.

`CCOC(=O)c1ccccc1N[C@@H]1c2cc3c(cc2[C@@H](c2cc(OC)c(O)c(OC)c2)[C@H]2C(=O)OC[C@@H]21)OCO3` came in with a Protein-DNA complex formation of 4%.

Turning to `COc1cc([C@@H]2c3cc4c(cc3[C@@H](NCc3ccc(F)cc3)[C@H]3COC(=O)[C@H]23)OCO4)cc(OC)c1O`, the Protein-DNA complex formation is 169%.

`CCOC(=O)c1ccc(N[C@@H]2c3cc4c(cc3[C@@H](c3cc(OC)c(O)c(OC)c3)[C@H]3C(=O)OC[C@@H]32)OCO4)cc1` yielded a Protein-DNA complex formation of 207%.

The compound `COc1cc([C@@H]2c3cc4c(cc3[C@@H](Nc3ccc(Br)cc3)[C@H]3COC(=O)[C@H]23)OCO4)cc(OC)c1O` showed a Protein-DNA complex formation of 179%.

With `COCCN[C@@H]1c2cc3c(cc2[C@@H](c2cc(OC)c(O)c(OC)c2)[C@H]2C(=O)OC[C@@H]21)OCO3`, the Protein-DNA complex formation turned out to be 111%.

Compound `COc1cc([C@@H]2c3cc4c(cc3[C@@H](OC(=O)c3ccccc3)[C@H]3COC(=O)[C@H]23)OCO4)cc(OC)c1O` returned a Protein-DNA complex formation of 94%.

Regarding `COc1cc([C@@H]2c3cc4c(cc3[C@@H](Nc3ccc(O)cc3)[C@H]3COC(=O)[C@H]23)OCO4)cc(OC)c1O`, the Protein-DNA complex formation is 211%.

For `COc1cc([C@@H]2c3cc4c(cc3[C@@H](NCc3ccc([N+](=O)[O-])cc3)[C@H]3COC(=O)[C@H]23)OCO4)cc(OC)c1O`, the Protein-DNA complex formation is 216%.

In the case of `COc1cc([C@@H]2c3cc4c(cc3[C@@H](Nc3ccc5c(c3)OCCO5)[C@H]3COC(=O)[C@H]23)OCO4)cc(OC)c1O`, the Protein-DNA complex formation is 279%.

On to `COc1cc([C@@H]2c3cc4c(cc3[C@@H](NCCN3CCCCC3)[C@H]3COC(=O)[C@H]23)OCO4)cc(OC)c1O`, for which the Protein-DNA complex formation is 183% and 190%.

As for `COc1cc([C@@H]2c3cc4c(cc3[C@H](NCCO)[C@H]3COC(=O)[C@H]23)OCO4)cc(OC)c1O`, the Protein-DNA complex formation amounted to 0%.

The compound `COc1cc([C@@H]2c3cc4c(cc3[C@@H](Nc3cccc(F)c3)[C@H]3COC(=O)[C@H]23)OCO4)cc(OC)c1O` came in with a Protein-DNA complex formation of 158%.
